In series [1] the target is T1, h-NTPDase2 (Homo sapiens, UniProt Q9Y5L3).
T1 sequence (Q9Y5L3 1-495): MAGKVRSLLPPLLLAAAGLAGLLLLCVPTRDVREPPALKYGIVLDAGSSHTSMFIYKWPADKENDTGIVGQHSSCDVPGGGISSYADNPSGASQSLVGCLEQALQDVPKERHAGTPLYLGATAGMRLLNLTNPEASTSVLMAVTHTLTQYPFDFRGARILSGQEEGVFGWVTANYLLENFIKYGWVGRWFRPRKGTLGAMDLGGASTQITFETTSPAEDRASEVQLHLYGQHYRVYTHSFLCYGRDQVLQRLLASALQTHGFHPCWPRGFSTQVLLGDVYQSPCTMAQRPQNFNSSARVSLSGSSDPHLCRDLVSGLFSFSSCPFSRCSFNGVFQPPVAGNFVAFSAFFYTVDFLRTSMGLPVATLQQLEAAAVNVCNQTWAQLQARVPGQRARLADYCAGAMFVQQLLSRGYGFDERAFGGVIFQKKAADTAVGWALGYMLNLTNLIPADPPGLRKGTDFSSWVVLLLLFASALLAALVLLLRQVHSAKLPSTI
Nature of the series: h-NTPDase activity assay. The series is classed as biochemical. To be noted: for inhibition at 100 µM: read-out: % Inhibition h-NTPDase2.

Series [2] concerns the target T2, h-NTPDase3 (Homo sapiens, UniProt O75355).
T2 sequence (O75355 1-529): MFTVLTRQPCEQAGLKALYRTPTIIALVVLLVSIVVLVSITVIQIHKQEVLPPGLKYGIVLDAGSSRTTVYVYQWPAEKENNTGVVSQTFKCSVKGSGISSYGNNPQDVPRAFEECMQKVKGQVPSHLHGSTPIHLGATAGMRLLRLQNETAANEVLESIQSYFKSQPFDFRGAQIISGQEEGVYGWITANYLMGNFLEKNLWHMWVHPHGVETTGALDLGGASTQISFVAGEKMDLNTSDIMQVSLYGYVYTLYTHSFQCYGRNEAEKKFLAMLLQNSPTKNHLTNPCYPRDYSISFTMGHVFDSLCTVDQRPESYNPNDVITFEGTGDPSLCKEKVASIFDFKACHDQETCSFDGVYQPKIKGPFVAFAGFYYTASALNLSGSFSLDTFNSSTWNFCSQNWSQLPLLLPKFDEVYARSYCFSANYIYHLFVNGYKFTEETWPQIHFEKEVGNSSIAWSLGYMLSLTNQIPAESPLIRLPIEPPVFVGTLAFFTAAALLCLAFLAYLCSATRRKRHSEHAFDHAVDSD
Nature of the series: h-NTPDase activity assay. The series is classed as biochemical. The settings on record: for inhibition at 100 µM: read-out: % Inhibition h-NTPDase3. The method, boiled down:
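Human NTPDase1, -2, -3 or -8 came from COS-7 cells transfected with plasmids via Lipofectamine, harvested at 44–48 h, sonicated and cleared of nuclei, with protein measured by Bradford. Enzyme per well was 12, 37, 43 or 63 ng respectively. Compound (0.1 mM final) was pre-incubated 10 min at 37 °C in 50 mM Tris–HCl, 5 mM CaCl2, pH 7.4. The reaction was started with ATP (100 µM), run 15 min, and stopped with malachite green; Pi was read at 630 nm.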

The target in series [3] is T3, h-e5’NT (Homo sapiens, UniProt P21589).
T3 sequence (P21589 27-574): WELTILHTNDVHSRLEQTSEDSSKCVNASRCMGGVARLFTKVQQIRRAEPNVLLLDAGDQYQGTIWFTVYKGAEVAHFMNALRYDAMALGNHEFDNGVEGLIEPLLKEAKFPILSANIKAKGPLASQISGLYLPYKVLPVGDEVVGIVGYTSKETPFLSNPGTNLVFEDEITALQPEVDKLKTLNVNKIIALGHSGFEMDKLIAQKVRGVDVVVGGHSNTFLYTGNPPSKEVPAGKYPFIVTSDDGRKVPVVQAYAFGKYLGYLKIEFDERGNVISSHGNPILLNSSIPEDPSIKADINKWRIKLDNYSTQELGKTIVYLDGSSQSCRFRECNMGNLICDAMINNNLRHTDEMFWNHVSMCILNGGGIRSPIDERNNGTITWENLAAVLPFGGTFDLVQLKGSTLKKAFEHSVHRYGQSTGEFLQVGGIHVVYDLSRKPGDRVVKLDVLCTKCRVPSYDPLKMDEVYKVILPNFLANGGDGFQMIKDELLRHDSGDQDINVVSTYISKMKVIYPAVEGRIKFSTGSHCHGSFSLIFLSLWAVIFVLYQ
Nature of the series: h-e5’NT activity assay. It is filed as biochemical. The settings on record: for inhibition at 100 µM: read-out: % Inhibition h-e5’NT. The method, boiled down: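 Human ecto-5′-nucleotidase from transfected COS-7 cells was pre-incubated 10 min at 37 °C with compound (0.1 mM final) in 50 mM Tris–HCl with MgCl₂ and CaCl₂, pH 7.4. The reaction was started with AMP (2 mM solution as added) and run 20 min at 37 °C. Released phosphate was detected with malachite green at 630 nm, in triplicate.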

Series [4] in a line: MTT assay. The series is classed as cell-based, human. The settings on record: human, MCF-7 breast cancer cells, MCF-7, 100 μM; for cytotoxicity at 24 h, 100 µM: % Cytotoxicity ± SD; for viability at 24 h, 100 µM: % Viability.
In series [5] the target is T4, h-NTPDase8 (Homo sapiens, UniProt Q5MY95).
T4 sequence (Q5MY95 1-495): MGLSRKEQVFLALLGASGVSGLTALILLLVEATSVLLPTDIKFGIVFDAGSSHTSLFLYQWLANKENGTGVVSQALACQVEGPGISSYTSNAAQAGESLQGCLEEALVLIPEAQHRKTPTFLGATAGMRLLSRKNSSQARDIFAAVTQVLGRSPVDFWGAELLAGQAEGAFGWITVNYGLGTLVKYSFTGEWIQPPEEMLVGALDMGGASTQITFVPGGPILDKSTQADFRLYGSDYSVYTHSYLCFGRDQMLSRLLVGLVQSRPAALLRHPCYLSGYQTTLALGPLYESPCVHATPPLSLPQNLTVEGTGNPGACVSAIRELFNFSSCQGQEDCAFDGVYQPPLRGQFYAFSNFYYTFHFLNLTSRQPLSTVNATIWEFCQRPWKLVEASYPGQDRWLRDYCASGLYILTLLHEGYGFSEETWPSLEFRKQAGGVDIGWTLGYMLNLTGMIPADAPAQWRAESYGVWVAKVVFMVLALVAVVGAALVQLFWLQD
Nature of the series: h-NTPDase activity assay. It is filed as biochemical. To be noted: for inhibition at 100 µM: read-out: % Inhibition h-NTPDase8, at 100 µM.

This is an account of results in article PMC13022283 (Scientific Reports, 2026).

The term inhibition denotes the relative decrease from the control value, in per cent. Usually viability stands for a read-out of living cells in per cent, often relative to untreated cells. Low readings indicate a greater loss of cells, high ones better survival. Regarding `O=C(Nc1ccc(I)cc1)c1ccc2ncccc2c1` [Compound 4k, N-(4-Iodophenyl)quinoline-6-carboxamide], the inhibition at 100 µM in series [1] stood at 18.6%; in series [2] it was 38.5%; in series [3] it was 28.4%; in series [5] it was 27%. The cytotoxicity at 24 h, 100 µM in series [4] was 56.9 ± 16.9%. In series [4], this compound returned a viability at 24 h, 100 µM of 43 to 45%.

As usually defined, the IC50 is the midpoint of a concentration-inhibition curve. Low readings indicate greater potency in that assay, high ones weaker potency in that assay. With `O=C(NCc1ccc(F)cc1)c1ccc2ncccc2c1` [Compound 4b, N-(4-fluorobenzyl)quinoline-6-carboxamide], the inhibition at 100 µM in series [1] was 26.2%; in series [2], 67.8%; in series [3] it was 37%; in series [5], 83%. Also, the results for the IC50 in series [2] and in series [5] were 350 ± 170 nM and 440 ± 80 nM, respectively. Besides, the cytotoxicity at 24 h, 100 µM in series [4] came out at 25.1 ± 6.08%. Further, the viability at 24 h, 100 µM in series [4] worked out at 74.9%.

On to `Cc1ccc(F)cc1NC(=O)c1ccc2ncccc2c1` [Compound 4l, N-(5-fluoro 2-methylphenyl)quinoline-6-carboxamide], for which the inhibition at 100 µM stood at 41.2% in series [1], 36.1% in series [2], 61% in series [3] and 26.1% in series [5]. In series [3], this compound yielded an IC50 of 470 ± 260 nM. Moreover, the cytotoxicity at 24 h, 100 µM in series [4] was 39.5 ± 15.5%. The viability at 24 h, 100 µM in series [4] came out at 60.5%.

Take `O=C(Nc1ccccc1I)c1ccc2ncccc2c1` [Compound 4h, N-(2-iodophenyl)quinoline-6-carboxamide]: the inhibition at 100 µM in series [1] was 28.3%; in series [2] it was 85%; in series [3], 87%; in series [5], 65.6%. The figures for the IC50 in series [2], in series [3] and in series [5] were 880 ± 290 nM, 390 ± 100 nM and 3290 ± 360 nM, respectively. This compound also had a cytotoxicity at 24 h, 100 µM in series [4] of 49.7 ± 2.17%. Also, in series [4], the viability at 24 h, 100 µM was determined as 50.3%.

In the case of `O=C(Nc1ccc(F)cc1F)c1ccc2ncccc2c1` [Compound 4e, N-(2,4 difluorophenyl)quinoline-6-carboxamide], the inhibition at 100 µM in series [1] worked out at 36.4%; in series [2] it was 40.2%; in series [3] it was 66.9%; in series [5] it was 39.5%. This compound registered an IC50 in series [3] of 540 ± 90 nM. Besides, in series [4], the cytotoxicity at 24 h, 100 µM is 14.6 ± 2.48%. For the same compound, in series [4], the viability at 24 h, 100 µM was 85.4%.

As for `Cc1ccc(CNC(=O)c2ccc3ncccc3c2)cc1` [Compound 4c, N-(4-methylbenzyl)quinoline-6-carboxamide], the IC50 in series [1] came out at 6390 ± 1070 nM; in series [2], 670 ± 270 nM; in series [3], 190 ± 10 nM; in series [5], 990 ± 130 nM. Moreover, the inhibition at 100 µM stood at 68.4% in series [1], 78.4% in series [2], 50.7% in series [3] and 70.9% in series [5]. The compound further returned a cytotoxicity at 24 h, 100 µM in series [4] of 42.2 ± 0.81%. In series [4], this compound returned a viability at 24 h, 100 µM of 57.8%.

Turning to `O=C(Nc1c(F)cccc1F)c1ccc2ncccc2c1` [Compound 4d, N-(2,6 difluorophenyl)quinoline-6-carboxamide], the IC50 in series [1] amounted to 920 ± 170 nM; in series [2], 820 ± 70 nM. In addition, the inhibition at 100 µM in series [1] is 80.1%; in series [2], 58.4%; in series [3], 35.6%; in series [5] it was 33%. Moreover, the cytotoxicity at 24 h, 100 µM in series [4] turned out to be 48 ± 12.7%. This compound also gave a viability at 24 h, 100 µM in series [4] of 52%.

Take `O=C(Nc1ccccn1)c1ccc2ncccc2c1` [Compound 4g, N-(pyridin-2-yl)quinoline-6-carboxamide]: the inhibition at 100 µM was found to be 33.9% in series [1], 81.7% in series [2], 82% in series [3] and 20.4% in series [5]. In addition, the IC50 in series [2] came out at 320 ± 50 nM; in series [3] it was 340 ± 70 nM. In addition, the cytotoxicity at 24 h, 100 µM in series [4] worked out at 47.4 ± 1.8%. In addition, the viability at 24 h, 100 µM in series [4] is 52.6%.
